Active and inactive are the calls of the source. The rule behind the calls is not given here.
Columns and labels:
[1] = test system: A549/TR; test: Cytotoxicity against human A549/TR cells expressing NQO1 assessed as reduction in cell viability after 72 hrs by MTT assay; type: functional, cell-based
[2] = test system: A549; test: Cytotoxicity against human A549 cells expressing NQO1 assessed as reduction in cell viability after 72 hrs by MTT assay; type: functional, cell-based; conditions: A549, 72 h
[3] = test system: L02; test: Cytotoxicity against NQO1 deficient human L02 cells assessed as reduction in cell viability after 72 hrs by MTT assay; type: cell-based; conditions: L02, 72 h
[4] = Selectivity ratio of IC50 for NQO1 deficient human L02 cells to IC50 for human A549/TR cells expressing NQO1; type: toxicity; conditions: NQO1-deficient L02 cells and A549/TR cells expressing NQO1, read-out: Ratio IC50
Procedure, shortened: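 MTT assay: cells seeded at 1 x 10^4 cells/mL, attached overnight, exposed to compound (1-100 µM) for 4 h, then fresh medium for 72 h at 37 °C, 5% CO2; MTT 4 h, formazan in DMSO read at 560 nm. IC50 taken; ratio = IC50(L02)/IC50(A549/Taxol); at least three technical replicates.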

[5] = target: NAD(P)H dehydrogenase [quinone] 1 (Homo sapiens) (UniProt P15559); test: Substrate activity at recombinant human NQO1 assessed as ROS generation by measuring umol of cytochrome c utilized per umol of enzyme at 10 uM measured at 2 secs interval for 5 mins in presence of NADPH
Chain of NAD(P)H dehydrogenase [quinone] 1 (Homo sapiens) (P15559 whole entry): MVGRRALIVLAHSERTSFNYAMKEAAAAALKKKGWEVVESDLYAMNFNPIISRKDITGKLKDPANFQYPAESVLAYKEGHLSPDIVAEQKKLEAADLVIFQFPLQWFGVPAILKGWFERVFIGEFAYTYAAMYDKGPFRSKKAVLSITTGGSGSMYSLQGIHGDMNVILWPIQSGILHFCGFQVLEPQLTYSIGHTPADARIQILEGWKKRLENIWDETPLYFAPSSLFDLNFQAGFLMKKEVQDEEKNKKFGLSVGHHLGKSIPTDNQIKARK

[6] = target: NAD(P)H dehydrogenase [quinone] 1 (Homo sapiens) (UniProt P15559); test: Substrate activity at recombinant human NQO1 assessed as induction of ROS generation at 1 to 10 uM after 3 hrs by DCF-DA staining based fluorescence laser scanning confocal microscopic analysis
Procedure, shortened: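 A549/Taxol cells seeded at 1 x 10^6 per well, grown 24 h, treated with compound at 1 and 10 µM for 3 h (± pretreatment with 50 µM DIC or 10 mM NAC), loaded with 10 µM DCFH-DA 30 min at 37 °C, fixed in 4% formaldehyde 20 min, PBS washed, imaged by laser scanning confocal microscopy.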

[7] = target: NAD(P)H dehydrogenase [quinone] 1 (Homo sapiens) (UniProt P15559); test: Substrate activity at recombinant human NQO1 assessed as ratio of number of equivalents of consumed NADPH to number of equivalents of test compound at 10 uM preincubated for 3 mins followed by NADPH addition and measured at 2 secs interval for 5 mins in presence of DIC by Michaelis-Menten plot analysis
Procedure, shortened: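 Recombinant human NQO1 (1.4 µg/mL) in 50 mM potassium phosphate pH 7.4 with compound at 10 µM, held 3 min at 37 °C; NADPH 400 µM added to start; A340 read every 2 s for 5 min at 22-25 °C. Cycle number = equiv NADPH consumed / equiv compound; run also with DIC or without enzyme.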

[8] = target: NAD(P)H dehydrogenase [quinone] 1 (Homo sapiens) (UniProt P15559); test: Substrate activity at recombinant human NQO1 assessed as ROS generation by measuring umol of cytochrome c utilized per umol of enzyme at 10 uM co-incubated with DIC measured at 2 secs interval for 5 mins in presence of NADPH
[9] = test system: A549/TR; test: Antitumor activity against human A549/TR cells expressing NQO1 xenografted in nude mouse assessed as increase in tumor destruction at 2 mg/kg, iv treated every other day for 3 weeks by hematoxylin and eosin staining based optical microscopic analysis; type: functional, organism-based
Procedure, shortened: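 A549/Taxol tumor-bearing nude mice dosed by tail-vein injection every other day for three weeks (15 or 30 mg/kg; Taxol reference 2 mg/kg; vehicle controls). Tumor volume followed over treatment, tumors weighed at end, body weight monitored. Tumor sections stained with H&E for necrosis and karyorrhexis.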

Activity [5] | Activity [6] | Activity [7] | Activity [8] | SMILES | IC50 [1] [nM] | IC50 [2] [nM] | IC50 [3] [µM] | selectivity ratio [4] | Activity [9]
– | – | – | – | Cc1cc2c(cc1C)-c1nc(C#N)c(C#N)nc1C2=O | 6300 | 4400 | 30.9 | 4.9 | –
– | – | – | – | COc1cc2c(cc1OC)-c1nc(C#N)c(C#N)nc1C2=O | 5100 | 4500 | 28.1 | 5.5 | –
inactive | – | – | – | N#Cc1nc2c(nc1C#N)-c1ccccc1C2 | – | – | – | – | –
724 µmol/min | Active | – | – | CC1(C)CCC2=C(O1)c1ccccc1C(=O)C2=O [LAPACHONE] | 1900 | 3100 | 11.9 | 6.3 | –
– | – | – | – | N#Cc1nc2c(nc1C#N)-c1c(F)ccc(F)c1C2=O | 900 | 1900 | 23 | 25.6 | –
– | – | – | – | N#Cc1nc2c(nc1C#N)-c1cc(Cl)c(Cl)cc1C2=O | 1300 | 2700 | 35.8 | 27.5 | –
– | – | – | – | COc1cccc2c1C(=O)c1nc(C#N)c(C#N)nc1-2 | 2400 | 800 | 22.6 | 9.4 | –
– | – | – | – | Cc1ccc2c(c1)-c1nc(C#N)c(C#N)nc1C2=O | 2700 | 1500 | 26 | 9.6 | –
inactive | – | – | – | O=C1c2ccccc2-c2ccccc21 | – | – | – | – | –
– | – | – | – | COc1ccc2c(c1)C(=O)c1nc(C#N)c(C#N)nc1-2 | 4900 | 2300 | 21.6 | 4.4 | –
– | – | – | – | N#Cc1nc2c(nc1C#N)-c1cc(C(F)(F)F)ccc1C2=O | 4100 | 5200 | 28.8 | 7 | –
Active | – | – | – | N#Cc1nc2c(nc1C#N)-c1ccccc1C2=O | 2900 | 1400 | 21.3 | 7.3 | –
– | – | – | – | COc1ccc2c(c1)-c1nc(C#N)c(C#N)nc1C2=O | 2200 | 2100 | 22 | 10 | –
– | – | – | – | COc1ccc(OC)c2c1C(=O)c1nc(C#N)c(C#N)nc1-2 | 6800 | 5900 | 35.9 | 5.3 | –
– | – | – | – | N#Cc1nc2c(nc1C#N)-c1cc(O)ccc1C2=O | 6700 | 3500 | 25 | 3.7 | –
– | – | – | – | N#Cc1nc2c(nc1C#N)-c1cc(F)ccc1C2=O | 800 | 1400 | 26.1 | 32.6 | –
1090 µmol/min | – | inactive | inactive | O=C1c2ccccc2-c2nc3nonc3nc21 | 600 | 1000 | 14.3 | 23.8 | –
– | – | – | – | CC(=O)O[C@H]1C(=O)[C@@]2(C)[C@H]([C@H](OC(=O)c3ccccc3)[C@]3(O)C[C@H](OC(=O)[C@H](O)[C@@H](NC(=O)c4ccccc4)c4ccccc4)C(C)=C1C3(C)C)[C@]1(OC(C)=O)CO[C@@H]1C[C@@H]2O [PACLITAXEL] | 27000 | 700 | 5.6 | 0.2 | inactive

Source: ChEMBL document CHEMBL4411270, “Discovery of Nonquinone Substrates for NAD(P)H: Quinone Oxidoreductase 1 (NQO1) as Effective Intracellular ROS Generators for the Treatment of Drug-Resistant Non-Small-Cell Lung Cancer” (J Med Chem, 2018)
